This passage reports Tm and folding enthalpy results from the array DNA melting data of Ke et al. (doi:10.1101/2024.01.08.574731).

Series [1] is described as follows: melting temperature; fluorescence melt of hairpins on a sequencing array, two-state fit, raised by 9.35 °C to match UV melts. The conditions noted are these: sodium 0.088 M. The procedure, abridged:
(§1)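 In 50 mM Na-HEPES pH 8.0 containing 25 mM NaCl, hairpins from the library on a sequenced MiSeq flow cell were imaged for Cy3 fluorescence at 2.5 °C steps up to 60 °C, with Cy3 and quencher oligos annealed. After normalisation to pre-quench Cy3 and to control constructs, two-state fits with bootstrapping gave melting temperature and folding enthalpy. Four replicates were combined by inverse-variance weighting, and fitted temperatures were shifted up by 9.35 °C to match UV melts.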

The nature of series [2]: folding enthalpy; higher = less favourable; fluorescence melt of hairpins on a sequencing array, two-state fit. The conditions noted are these: sodium 0.088 M. The procedure, abridged: as §1

For GTGTGACGAAAGTCGCAC (((.(((....))).))), in series [1], the Tm came to 65.9 °C. In addition, the folding enthalpy in series [2] is -42.5 kcal/mol.

As for GCCGAGCGAAAGCCCTGC ((.(.((....)).).)), the Tm in series [1] was 33.5 °C. Besides, in series [2], the folding enthalpy was -13.7 kcal/mol.

Consider GGTGTCCGAAAGGAAACC (((.(((....))).))), for which, in series [1], the Tm turned out to be 52.7 °C. Further, in series [2], the folding enthalpy is -27.9 kcal/mol.

As to CGCTCGGAAACGACCGCG ((((((....)))..))), in series [1], the Tm was 38.6 °C. The folding enthalpy in series [2] was -21.6 kcal/mol.

With GATCTTGCGTAAGATC ((((((....)))))), the Tm in series [1] came out at 43.6 °C. For the same sequence, the folding enthalpy in series [2] is -39.6 kcal/mol.

As to GAATCACGAAAGTGCTTC (((.(((....))).))), the Tm in series [1] worked out at 38.5 °C. In series [2], the folding enthalpy was -20.8 kcal/mol.

For the sequence GCGGGAGGAAACTTCCGC ((((.((....)).)))), the Tm in series [1] was 58.6 °C. Moreover, the folding enthalpy in series [2] was -40.1 kcal/mol.

Turning to GAACGCGAAAGCGTTTTC ((((((....)))..))), the Tm in series [1] stood at 56.6 °C. Moreover, the folding enthalpy in series [2] is -11.6 kcal/mol.

For GCACTCGAAAGAGTGTGC ((((((....)))..))), in series [1], the Tm stood at 63.8 °C. In series [2], the folding enthalpy is -20.1 kcal/mol.

For GACTAAGGAAACTTAGTC (((((((....))))))), the Tm in series [1] is 52.5 °C. Moreover, the folding enthalpy in series [2] was -35.1 kcal/mol.

Turning to GATCCAAGAGTGGATC ((((((....)))))), the Tm in series [1] is 46 °C. In addition, the folding enthalpy in series [2] is -28.6 kcal/mol.

Take GTAGCGGCGAAAGCCTAC (((..(((....)))))): the Tm in series [1] is 29.9 °C. Also, the folding enthalpy in series [2] was -10.4 kcal/mol.

On to CGAGAGCGGAAACGCTCG (((..(((....)))))), for which, in series [1], the Tm came to 58.4 °C. In addition, in series [2], the folding enthalpy was -18.5 kcal/mol.

In the case of GCGTGCTCGAAAGAGCGC (((..(((....)))))), the Tm in series [1] was determined as 51.5 °C. For the same sequence, in series [2], the folding enthalpy was -10.2 kcal/mol.

As to GTTCCCGGAAACGAGAAC ((((.((....)).)))), the Tm in series [1] was 40.8 °C. Besides, the folding enthalpy in series [2] is -30.2 kcal/mol.

As to GGGTCCGGAAACAGACCC (((((.(....).))))), the Tm in series [1] amounted to 49.5 °C. In addition, the folding enthalpy in series [2] was -44.5 kcal/mol.

As for GAATAGGAAACTATTC ((((((....)))))), the Tm in series [1] is 40.7 °C. Besides, the folding enthalpy in series [2] was -31 kcal/mol.

Turning to GCGAGCGAAAGCTACCGC ((((((....)))..))), the Tm in series [1] came out at 48.1 °C. In addition, the folding enthalpy in series [2] was -18.8 kcal/mol.

Consider GTTATCGAAAGATGAAC ((((((....))).))), for which the Tm in series [1] was 26.4 °C. Moreover, in series [2], the folding enthalpy is -13.2 kcal/mol.

Consider GCAAATCCGAAAGGATGC (((..(((....)))))), for which the Tm in series [1] was determined as 47.8 °C. Further, in series [2], the folding enthalpy was -17.5 kcal/mol.

With GATCAGGGCTCTGATC ((((((....)))))), the Tm in series [1] turned out to be 55.1 °C. In series [2], the folding enthalpy was -38.8 kcal/mol.

For GCCTCCGAAAGGACAGGC ((((((....)))..))), the Tm in series [1] stood at 49.8 °C. Further, the folding enthalpy in series [2] was -36.5 kcal/mol.

Turning to GAGAGCGAAAGCTTACTC ((((((....)))..))), the Tm in series [1] turned out to be 30.6 °C. The folding enthalpy in series [2] was -12.3 kcal/mol.

In the case of GAGTACGAAAGTAAACTC ((((((....)))..))), the Tm in series [1] was found to be 35.9 °C. For the same sequence, the folding enthalpy in series [2] was -26.2 kcal/mol.

GGATCCGGAAACGGATTC (.(((((....))))).): the Tm in series [1] is 52 °C. The folding enthalpy in series [2] was -15.7 kcal/mol.

In the case of GGGTTAGGAAACTAACCC (((((((....))))))), in series [1], the Tm was 61.3 °C. In series [2], the folding enthalpy was -47.6 kcal/mol.

Regarding CGCACGGAAACGTCAGCG ((((((....)))..))), the Tm in series [1] came out at 42.7 °C. Further, the folding enthalpy in series [2] is -26.4 kcal/mol.

Turning to GCAGAGTCGAAAGACTGC (((..(((....)))))), the Tm in series [1] is 48.7 °C. In addition, the folding enthalpy in series [2] is -16.7 kcal/mol.

Consider GCGATAGGAAACCATCGC (((((.(....).))))), for which, in series [1], the Tm was 50.1 °C. Besides, in series [2], the folding enthalpy is -34.5 kcal/mol.

Consider GCTTCTGGAAACAGAAGC (((((((....))))))), for which the Tm in series [1] was 64.9 °C. For the same sequence, in series [2], the folding enthalpy is -49 kcal/mol.

Consider GCCGACGAAAGTCATGGC ((((((....)))..))), for which the Tm in series [1] worked out at 51.6 °C. Further, the folding enthalpy in series [2] is -34.5 kcal/mol.

Turning to GATCTACAGTAGATC ((((((...)))))), the Tm in series [1] was 39.3 °C. Also, in series [2], the folding enthalpy is -38.7 kcal/mol.

As for GATCCAGATATGGATC ((((((....)))))), in series [1], the Tm came out at 57.1 °C. Further, the folding enthalpy in series [2] is -41.7 kcal/mol.

With GATCAAAGGCTTGATC ((((((....)))))), the Tm in series [1] was 41 °C. For the same sequence, the folding enthalpy in series [2] is -31.5 kcal/mol.

For the sequence GTCATACCGAAAGGTGAC (((..(((....)))))), the Tm in series [1] was 43 °C. In addition, the folding enthalpy in series [2] was -19 kcal/mol.

As to GGTGGAGGAAACTCCATC (.(((((....))))).), the Tm in series [1] amounted to 49.4 °C. The folding enthalpy in series [2] is -26.6 kcal/mol.

For GCATTCGAAAGAATTTGC ((((((....)))..))), the Tm in series [1] turned out to be 30.2 °C. Further, the folding enthalpy in series [2] is -16.9 kcal/mol.
